Yeast life ext: yeast lifespan extension | S. cerevisiae growth with nicotinamide, OD615; deaD strain in restrictive glucose medium | inhibition of the nicotinamide effect, % at 10 µM | 130,000 tested, 0.68% active;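 active = inhibition above a set limit, placed 3 SD over the median of all compounds, cut at about 26% in these data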;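 also: 0% = nicotinamide-treated wells and 100% = cells grown without nicotinamide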
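Assay system: engineered S. cerevisiae DeaD replicative-lifespan strain, galactose-grown log-phase cells; Buffer or medium: CSMM-D glucose medium, restrictive; Probe or stimulus: nicotinamide 1.5 mM; Compound: single dose 10 µM compound, 0.25% DMSO; Schedule: 4 h preincubation then 48 h treatment at 30 °C; Technique: OD615 measurement.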
RAM network inh: yeast RAM network inhibition | S. cerevisiae dse1pr::URA3 reporter, 5-FOA growth OD615, 2 d; analog-sensitive cbk1-as2 kinase mutant strain | AID 868 | inhibition, % at 50 µM | 190,000 tested, 1.8% active;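 active = inhibition above a set limit, 3 SD over mean compound inhibition, cut at about 8.4% in these data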;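 also: 0% = DMSO-only wells with no growth and 100% = 10 µM 1-NA-PP1 full growth; inhibition rescues growth on 5-FOA so higher OD means more RAM inhibition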
BB579 growth dn: reduces growth of yeast BB579 in restrictive medium | 140,000 tested, 0.51% active | inhibition, % at 10 µM | S. cerevisiae BB579 growth, OD615, 48 h;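 active = inhibition above a set limit, 3 SD over the mean compound inhibition, cut at about 44% in these data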
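Test system: S. cerevisiae DeaD strain BB579 yeast; Medium: restrictive CSMM-D medium; Compound: one dose, 10 µM compound with 0.25% DMSO; Incubation: 4 h cell preincubation, 48 h compound exposure, 30 °C humidified; Signal: OD at 615 nm; Benchmarks: amphotericin B at 10 µg/mL as positive control.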
sdo1 growth: sdo1-depleted yeast growth rescue. z-score at 10 µM. S. cerevisiae sdo1-depleted JHY4D growth rescue, OD600 30 h; stronger effect = higher value; pdr5 snq2 efflux-pump mutant strain. 140,000 tested, 0.21% active;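 active = z-score above 3 at both the 24 hr and the 30 hr optical density reads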;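 also: z-score against mean and SD of all compound wells on the same plate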
* hit, by the source's call; / = no result given. The list is not random: actives were taken first. Their share in the collection is about 2.7%.

SMILES	Yeast life ext	RAM network inh	BB579 growth dn	sdo1 growth
COc1ccccc1Nc1nc(N)nc(-c2oc3ccccc3c2C)n1	0	9.8*	-56	-0.31
CCOC(=O)c1cc(-c2ccc(Cl)cc2)nc2c1c(C)nn2CCC#N	-8	6	-5	-1.4
CCc1nnc(NC(=O)CSc2nnc(COc3ccccc3)n2-c2ccc(C)cc2)s1	1	7	0	-0.19
CC1CC(C)CN(C(=O)c2ccccc2Nc2ccc(SC(F)F)cc2)C1 (stereo not drawn)	-22	9.0*	6	-1.1
O=[N+]([O-])c1ccc(N/N=C2/CCCCC2c2ccccn2)cc1 (stereo not drawn)	-10	-1	98*	-1.9
C=CCSc1nnc(NC(=O)c2nc(SCC)ncc2Cl)s1	9	8.4*	-6	-1.6
Cc1ccccc1N(CC(=O)NC(C)(C)C)C(=O)CS(=O)CC(=O)Nc1ccc2c(c1)OCO2 (stereo not drawn)	/	1	/	/
COc1cccc(CNC(=O)Cc2ccc(-n3c(=O)[nH]c4ccccc4c3=O)cc2)c1	5	9.0*	-28	1.7
NC(=O)CSc1ncnc2c1oc1ccccc12	-8	3	31	1.2
O=C(/C=C/c1ccccc1)NC(NC(=S)Nc1ccc(Cl)cc1)C(Cl)(Cl)Cl (stereo not drawn)	-9	10*	-43	0.48
Fc1ccc(-n2nnc(-c3cccnc3)n2)cc1	/	1	/	/
NC(=O)c1cc([N+](=O)[O-])cc2c1C=Cc1ccccc1O2	/	5	/	/
CCn1c(SCC(=O)Nc2nonc2C)nnc1-c1ccco1	1	1	-24	-0.92
COc1ccc(-n2ccnc2)cc1	/	2	/	/
CN(C[C@H](Cc1ccccc1)N(C[C@H](c1ccccc1)N(CCc1ccccc1)N=O)N=O)N=O	/	8.8*	/	/
CCOC(=O)/C(C#N)=C/c1cc2ccccc2nc1N1CCOCC1	1	1	-28	-0.18
C=CCn1c(SCC(=O)Nc2ccc(C(=O)OC(C)C)cc2)nnc1-c1cccs1	-9	8.7*	-6	-0.23
O=C(Nc1cc(C(F)(F)F)ccc1Cl)C(Sc1nnc(-c2cccs2)o1)c1ccccc1 (stereo not drawn)	0	5	-28	1.1
CC1CCCCC1NC(=O)Cn1ncc2ccccc21 (stereo not drawn)	-15	1	-18	-0.42
Cc1nnc(SCc2cc(=O)[nH]c(/N=C(\N)Nc3ccccc3Sc3ccccc3)n2)s1	/	9.0*	/	/
O=C(CNC(=O)c1ccncc1)N/N=C/c1cc(Br)ccc1O	12	1	-54	0.37
O=C(N/N=C/c1cc(Br)ccc1O)C(c1ccncc1)N1CCOCC1 (stereo not drawn)	35*	-1	-6	0.15
COc1ccc(/C=C/c2nc(-c3ccccc3O)n[nH]2)cc1	-2	8.8*	-42	-1.4
CN(C[C@H](c1ccccc1)N(C[C@H](Cc1ccccc1)N(CCc1ccccc1)N=O)N=O)N=O	/	8	/	/
O=C(Nc1cc(C(F)(F)F)ccc1Cl)C(Sc1cccc[n+]1[O-])c1ccccc1 (stereo not drawn)	-8	-1	93*	0.44
SMILES	Yeast life ext	RAM network inh	BB579 growth dn	sdo1 growth
CCOC(=O)c1c(-c2ccsc2)csc1N	-20	1	-63	0
Cc1cc(N/N=C/c2ccc(Cl)cc2Cl)nc(NCc2ccccc2)n1	-14	-1	99*	-1.5
CSCCC(NC(=O)OC(C)(C)C)C(=O)Oc1ccc2c(=O)c(-c3ccc4c(c3)OCCO4)coc2c1 (stereo not drawn)	-14	8.7*	-12	0.32
CC1(C)Oc2ccc3ccc(=O)oc3c2/C(=C/Nc2ccccn2)C1=O	-7	3	-28	-1.1
COc1ccc(/C=N/N(C(C)=O)c2nc(-c3ccc(C)cc3)cs2)cc1	-1	9.3*	-74	0.94
CC(C)COC(=O)c1ccc2c(c1O)C(=O)c1ccccc1C2=O	-8	8.8*	-26	-1.9
COc1cc(OC)cc(-c2nc(-c3cccs3)no2)c1	/	9.8*	/	/
COc1ccc(CNC(=O)CSCc2cccc(Cl)c2)cc1	-3	2	-5	-0.56
O=C(/C=C/c1ccc(Cl)cc1Cl)N1CCN(c2ccccc2[N+](=O)[O-])CC1	2	8.6*	-23	-0.98
CCOC(=O)c1ccc(NC(=O)CSc2nnc(-c3cccs3)n2CC)cc1	-14	1	-32	-0.36
CC1=CN2C(=N)/C(=C/c3ccco3)C(=O)N=C2S1	-6	4	-26	0.42
O=c1cc(-c2ccccc2)n(S(=O)(=O)c2ccccc2)o1	2	-1	80*	-0.73
Cc1ccc(NC(=O)CN2CCc3ccccc3C2)cc1S(=O)(=O)N1CCOCC1	6	0	-3	-0.71
N#Cc1c(N)nc2c3c(sc(=N)c2c1N)NC(=O)CC3c1ccccc1 (stereo not drawn)	-8	3	-33	1
CSC1=C(C#N)C(c2ccccc2Cl)C2=C(N1)c1ccccc1C2=O (stereo not drawn)	28*	3	-21	-0.55
O=C(CC12CC3CC(CC(C3)C1)C2)NC(=S)NCc1ccccc1	8	9.4*	-29	-1.2
CC1=CN2C(=N)/C(=C/c3ccc([N+](=O)[O-])o3)C(=O)N=C2S1	33*	4	20	-1.5
COc1ccccc1NC(=S)NCCC(c1ccccc1)c1ccccc1	-3	9.8*	22	-1
COc1ccc([N+](=O)[O-])cc1NC(=O)CSc1nc(C)cc(C)n1	-1	2	-34	0.28
Cc1ccccc1CSc1ccc2nnc(-c3ccccn3)n2n1	/	1	/	/
Cc1c(NC(=O)CSc2nnc(COc3ccccc3)n2-c2ccccc2)c(=O)n(-c2ccccc2)n1C	-16	-1	-1	0.57
C=CCN1C(=O)/C(=C/c2cccs2)S/C1=N\S(=O)(=O)c1ccc(F)cc1	9	11*	-1	-0.92
CNc1nc(C)c(C#N)c(-c2ccccc2)c1C(C)=O	-12	0	-56	-0.06
COc1ccc(Cn2nnnc2C(c2cccs2)N2CCOCC2)cc1 (stereo not drawn)	2	1	-2	-0.05
CCc1ccc2c(c1)c1nc(C)sc1n2CC(=O)OC	-11	2	15	0.19
SMILES	Yeast life ext	RAM network inh	BB579 growth dn	sdo1 growth
CCCC(=O)Nc1ccccc1-c1nnn(CC(=O)Nc2ccc(OC)cc2)n1	-1	3	-78	-0.33
Cc1cccc(OCc2nnc(SCC(=O)Nc3ncc(C)s3)o2)c1	/	0	/	/
CCN(CC)CC(=O)Nc1sc(C)c(C)c1C(=O)c1ccc(C)cc1	/	2	/	/
CC(=O)N1c2ccccc2C2(O)N=C(C)SC12 (stereo not drawn)	4	0	62*	0.55
O=C(NCCc1ccccc1)c1cc2sccc2n1Cc1ccccc1	-5	4	-82	-0.28
CC(C)N(C(=S)Nc1cc(S(=O)(=O)N2CCOCC2)ccc1Cl)c1ccccc1	40*	0	-11	0.12
CCOc1ccccc1-c1nc(C(N)=O)c2[nH]c(=O)n(-c3ccccc3)c2n1	-5	9.7*	-26	0.67
O=C(/C=C/c1ccccc1)Nc1cccc(S(=O)(=O)Nc2ccccc2F)c1	9	9.3*	-8	-1
CCOC(=O)c1cnc(-n2nc(C)cc2C)nc1NC	-23	-1	-10	-0.19

Compound activity as filed in PubChem.
